pIC50: −log10 of the molar value. Activity calls are given as the source filed them. The calls are words filed in the database; no cut-off is given here.
Legend:
[1] = target: T1, Hypoxia inducible factors; HIF-1-alpha, HIF-2-alpha (Homo sapiens, UniProt Q16665+Q99814); assay: Inhibition of hypoxia-induced HIF1 activation in human T47D cells by HRE3-TK-luciferase reporter gene assay; format: cell-based
[2] = target: T1, Hypoxia inducible factors; HIF-1-alpha, HIF-2-alpha; assay: Inhibition of 1, 10-phenanthroline-induced HIF1 activation in human T47D cells by HRE3-TK-luciferase reporter gene assay; format: cell-based
[3] = target: T1, Hypoxia inducible factors; HIF-1-alpha, HIF-2-alpha; details: T47D, at 1 to 10 µM
T47D [4] = assay: Cytotoxicity against human T47D cells; format: cell-based
[5] = target: T1, Hypoxia inducible factors; HIF-1-alpha, HIF-2-alpha; assay: Inhibition of hypoxia-induced HIF1 activation in human PC3 cells by HRE3-TK-luciferase reporter gene assay; format: cell-based; details: pc-3
Procedure, shortened: (§1)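 HIF-1 activity measured with the pHRE3-TK-Luc luciferase reporter in PC-3 cells. Cycloheximide 100 µM served as the positive control. Run in triplicate, representative of two independent experiments. IC50 reported with 95% CI.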

[6] = target: T1, Hypoxia inducible factors; HIF-1-alpha, HIF-2-alpha; assay: Inhibition of 1, 10-phenanthroline-induced HIF1 activation in human PC3 cells by HRE3-TK-luciferase reporter gene assay; format: cell-based; details: pc-3; procedure, shortened: as §1
[7] = target: T1, Hypoxia inducible factors; HIF-1-alpha, HIF-2-alpha; assay: Inhibition of HIF1-mediated secreted VEGF expression in hypoxia-stimulated human T47D cells by […]; format: cell-based
Procedure, shortened: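 T47D cells treated with compound (1, 3, 10 µM) under hypoxia (1% O2, 16 h). Secreted VEGF in conditioned medium quantified by ELISA and normalized to cellular protein (micro BCA). n = 3 from one experiment, representative of two. One-way ANOVA with Bonferroni post hoc.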

[8] = target: T1, Hypoxia inducible factors; HIF-1-alpha, HIF-2-alpha; assay: Inhibition of HIF1-mediated proliferation of hypoxia-stimulated human SK-BR-3 cells after 48 hrs by SRB assay; format: cell-based
Procedure, shortened: (§2)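 Exponentially growing cells were seeded at 30,000/well and held overnight at 37 °C in DMEM/F12 with 10% FBS and pen/strep. Compound (0.31–20 µM) was added in serum-free medium for 48 h. Viability was read by sulforhodamine B. % Inhibition = [1 − (ODtreated/ODcontrol)] × 100, from triplicate wells.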

[9] = target: T1, Hypoxia inducible factors; HIF-1-alpha, HIF-2-alpha; assay: Inhibition of HIF1-mediated proliferation of hypoxia-stimulated human MDA-MB-231 cells after 48 hrs by SRB assay; format: cell-based; procedure, shortened: as §2
[10] = target: T1, Hypoxia inducible factors; HIF-1-alpha, HIF-2-alpha; assay: Inhibition of HIF1-mediated proliferation of hypoxia-stimulated human PC3 cells after 48 hrs by SRB assay; format: cell-based; details: PC-3; procedure, shortened: as §2
[11] = target: T1, Hypoxia inducible factors; HIF-1-alpha, HIF-2-alpha; assay: Inhibition of HIF1-mediated proliferation of hypoxia-stimulated human T47D cells at 20 uM after 48 hrs by SRB assay; format: cell-based; procedure, shortened: as §2
[12] = target: T1, Hypoxia inducible factors; HIF-1-alpha, HIF-2-alpha; assay: Inhibition of HIF1-mediated proliferation of hypoxia-stimulated human SK-BR-3 cells at 20 uM after 48 hrs by SRB assay; format: cell-based; procedure, shortened: as §2
[13] = target: T1, Hypoxia inducible factors; HIF-1-alpha, HIF-2-alpha; assay: Inhibition of HIF1-mediated proliferation of hypoxia-stimulated human MDA-MB-231 cells at 20 uM after 48 hrs by SRB assay; format: cell-based; procedure, shortened: as §2
[14] = target: T1, Hypoxia inducible factors; HIF-1-alpha, HIF-2-alpha; assay: Inhibition of HIF1-mediated proliferation of hypoxia-stimulated human PC3 cells at 20 uM after 48 hrs by SRB assay; format: cell-based; details: PC-3; procedure, shortened: as §2
[15] = target: T1, Hypoxia inducible factors; HIF-1-alpha, HIF-2-alpha; assay: Inhibition of HIF1-mediated proliferation of hypoxia-stimulated human T47D cells at 0.31 to 20 uM after 48 hrs by SRB assay; format: cell-based; procedure, shortened: as §2
[16] = target: T1, Hypoxia inducible factors; HIF-1-alpha, HIF-2-alpha; assay: Inhibition of HIF1-mediated proliferation of hypoxia-stimulated human SK-BR-3 cells at 0.31 to 20 uM after 48 hrs by SRB assay; format: cell-based; procedure, shortened: as §2
[17] = target: T1, Hypoxia inducible factors; HIF-1-alpha, HIF-2-alpha; assay: Inhibition of HIF1-mediated proliferation of hypoxia-stimulated human MDA-MB-231 cells at 0.31 to 20 uM after 48 hrs by SRB assay; format: cell-based; procedure, shortened: as §2
[18] = target: T1, Hypoxia inducible factors; HIF-1-alpha, HIF-2-alpha; assay: Inhibition of HIF1-mediated proliferation of hypoxia-stimulated human PC3 cells at 0.31 to 20 uM after 48 hrs by SRB assay; format: cell-based; details: PC-3; procedure, shortened: as §2
[19] = target: T1, Hypoxia inducible factors; HIF-1-alpha, HIF-2-alpha; assay: Inhibition of HIF1-mediated proliferation of hypoxia-stimulated human SK-BR-3 cells up to 20 uM after 16 hrs by SRB assay; format: cell-based
Procedure, shortened: (§3)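 Short-term viability: cells exposed to compound at up to 20 µM for 16 h under hypoxia (1% O2), then read by sulforhodamine B and expressed as % inhibition of untreated control.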

[20] = target: T1, Hypoxia inducible factors; HIF-1-alpha, HIF-2-alpha; assay: Inhibition of HIF1-mediated proliferation of hypoxia-stimulated human T47D cells up to 20 uM after 16 hrs by SRB assay; format: cell-based; procedure, shortened: as §3
[21] = target: T1, Hypoxia inducible factors; HIF-1-alpha, HIF-2-alpha; assay: Inhibition of HIF1-mediated proliferation of hypoxia-stimulated human MDA-MB-231 cells up to 20 uM after 16 hrs by SRB assay; format: cell-based; procedure, shortened: as §3
[22] = target: T1, Hypoxia inducible factors; HIF-1-alpha, HIF-2-alpha; assay: Inhibition of HIF1-mediated proliferation of hypoxia-stimulated human PC3 cells up to 20 uM after 16 hrs by SRB assay; format: cell-based; details: PC-3; procedure, shortened: as §3
MDA-MB-231 [23] = assay: Inhibition of human MDA-MB-231 cell migration at 5 to 20 uM after 22 hrs under normoxic condition; format: functional, cell-based
Procedure, shortened: (§4)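 Confluent MDA-MB-231 monolayers were scratched with pipet tips. Compound (5 or 20 µM) was added for 22 h under normoxia (95% air:5% CO2) or hypoxia (1% O2:94% N2:5% CO2). Cells were then fixed, stained and imaged. Parallel viability was checked by sulforhodamine B, as % of untreated control under matching oxygen conditions.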

MDA-MB-231 [24] = assay: Inhibition of human MDA-MB-231 cell migration at 5 to 20 uM after 22 hrs under hypoxic condition; format: functional, cell-based; procedure, shortened: as §4
[25] = target: T1, Hypoxia inducible factors; HIF-1-alpha, HIF-2-alpha; assay: Inhibition of HIF1-mediated migration of human MDA-MB-231 cells at 20 uM by wound healing assay; format: cell-based; procedure, shortened: as §4
T47D [26] = assay: Effect on cellular respiration in human T47D cells assessed as increase in oxygen consumption at 1 uM; format: functional
Procedure, shortened: (§5)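 Oxygen consumption of intact T47D cells monitored with a Clark-type electrode. Rate with compound expressed as % control (compound rate/control rate). n = 3; FCCP run as positive control.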

T47D [27] = assay: Effect on cellular respiration in human T47D cells assessed as decrease in oxygen consumption at 10 uM; format: functional; procedure, shortened: as §5
T47D [28] = assay: Induction of state 4 respiration of human T47D cells; format: functional, cell-based
Procedure, shortened: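 T47D respiration measured by Clark-type electrode. Oligomycin (1 µM final) added to establish state 4 respiration, then compound added at specified concentrations to test resumption of oxygen consumption; FCCP used as positive control.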

T47D [29] = assay: Effect on cellular respiration in human T47D cells assessed as increase in oxygen consumption at 1 uM in presence of mitochondrial uncoupler FCCP; format: functional, cell-based
T47D [30] = assay: Effect on cellular respiration in human T47D cells assessed as decrease in oxygen consumption at 10 uM n presence of mitochondrial uncoupler FCCP; format: functional, cell-based
T47D [31] = assay: Decrease in mitochondrial membrane potential in human T47D cells 1 to 10 uM after 15 mins by TMRM assay; format: functional, cell-based
Procedure, shortened: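 T47D cells seeded at 100,000/well on chambered coverglass overnight, then switched to TES buffer (20 mM, pH 7.3) with salts, 5 mM glucose, 0.3% BSA and 2 nM TMRM. Loaded 1 h 15 min at 37 °C, then compound added for 15 min. Live-cell epifluorescence imaging; FCCP as reference.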

In the case of `N#CC(C#N)=NNc1ccc(OC(F)(F)F)cc1`, the IC50 [1] was 0.51 µM, the IC50 [2] was 0.31 µM and the inhibition [3] was “Active”.
For `CCC(C)C(=O)c1c(O)c(CC=C(C)C)c(O)c2c(C(CC)OC(C)=O)cc(=O)oc12` (centres undefined), the IC50 [1] was 0.96 µM, the IC50 [2] was 0.89 µM and the pIC50 (T47D [4]) was < 4.70. The IC50 [5] was 2 µM, the IC50 [6] was 6.5 µM and the inhibition [7] was “Dose-dependent effect”. For the same compound, the inhibition [8] was “Dose-dependent effect”, the inhibition [9] was “Dose-dependent effect” and the inhibition [10] was “Dose-dependent effect”. For the same compound, the inhibition [11] was 54%, the inhibition [12] was 53% and the inhibition [13] was 52%. It also gave an inhibition [14] of 40%, an inhibition [15] of 50% and an inhibition [16] of 50%. The inhibition [17] was 50%, the inhibition [18] was 40% and the inhibition [19] was < 30%. For the same compound, the inhibition [20] was < 30%, the inhibition [21] was < 30% and the inhibition [22] was < 30%. For the same compound, the Activity (MDA-MB-231 [23]) was “Active”, the Activity (MDA-MB-231 [24]) was “Active” and the inhibition [25] was 25%. For the same compound, the Activity (T47D [26]) was 30%, the inhibition at 10 µM (T47D [27]) was 50% and the Activity (T47D [28]) was “Active”. For the same compound, the Activity (T47D [29]) was “Active”, the Activity (T47D [30]) was “Active” and the inhibition (T47D [31]) was “Active”. The inhibition [3] was “inactive”.

— ChEMBL document CHEMBL1641385, “Mammea E/BB, an isoprenylated dihydroxycoumarin protonophore that potently uncouples mitochondrial electron transport, disrupts hypoxic signaling in tumor cells” (J Nat Prod, 2010)
